Experimental data published in ChEMBL document CHEMBL5154945, “Discovery and Optimization of Pyrrolopyrimidine Derivatives as Selective Disruptors of the Perinucleolar Compartment, a Marker of Tumor Progression toward Metastasis” (J Med Chem, 2022).
The source made the active and inactive calls. No cut-off for these calls is given here.

Legend:
[1] = Cytotoxicity against human PC-3M cells expressing PTB/GFP fusion protein assessed as reduction in ATP level and measured after 24 to 48 hrs by ATPlite luminescence assay; assay type: toxicity, cell-based
[2] = tested on: PC-3M; assay: Antiproliferative activity against human PC-3M cells expressing PTB/GFP fusion protein assessed as cell growth inhibition at < 100 nM and measured every four hrs for 130 hrs by IncuCyte zoom live cell analysis; assay type: functional, cell-based; conditions: DDE = dose-dependent effect
How it was run: (§1)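 PC3M cells stably expressing GFP-PTB, grown in DMEM with 10% FBS and 1% penicillin/streptomycin, seeded at 1.25×10^4 cells/ml in 384-well plates and left overnight at 37 °C, 5% CO2. Compound added in DMEM to give 11 final concentrations from 10 nM to 20 μM. Brightfield images were taken every 4 h for about 130 h and scored as percent confluence.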

[3] = tested on: PC-3M; assay: Antiproliferative activity against human PC-3M cells expressing PTB/GFP fusion protein assessed as cell growth inhibition at 0.1 to 10 uM and measured every four hrs for 130 hrs by IncuCyte zoom live cell analysis; assay type: functional, cell-based; conditions: dose 0.1-10 µM; how it was run: as §1
[4] = tested on: PC-3M; assay: Antiproliferative activity against human PC-3M cells expressing PTB/GFP fusion protein assessed as inhibition of nucleolar volume measured after 24 hrs by Nucleolar-id Green Detection based confocal microscopic analysis; assay type: functional, cell-based
[5] = Tmax in female BALB/c mouse at 5 mg/kg, ip and measured upto 48 hrs by LC-MS/MS analysis; assay type: ADME, organism-based; conditions: in vivo
How it was run: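 Fed female BALB/c mice, about 6–8 weeks old and 25–30 g, received a single IP dose of 5 or 25 mpk in NMP/PEG400/HP-β-CD aqueous vehicle (0.5 mg/mL for the 5 mpk dose). Three mice per time point were sampled up to 48 h by retro-orbital bleed under isoflurane into K2EDTA. Plasma was spun at 2000 g, 4 °C, frozen at -80 °C, and assayed by LC/MS/MS.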

[6] = AUC (0 to 48 hrs) in female BALB/c mouse at 5 mg/kg, ip at 48 hrs by LC-MS/MS analysis; assay type: ADME, organism-based; parameters: time 48 hrs, dose 5 mg/kg, route ip; conditions: in vivo
How it was run: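 Fed female BALB/c mice, about 6–8 weeks old and 25–30 g, received a single IP dose. The vehicle was 5-10% NMP + 20% PEG400 + 70-75% (25% HP-β-CD in water), with the drug at 2.5/0.5 mg/mL. Blood was taken by retro-orbital puncture under isoflurane into K2EDTA tubes, 3 mice per time point, over 48 h. Plasma was prepared at 2000 g, 5 min, 4 °C, and measured by LC/MS/MS.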

[7] = tested on: MOLT-4; assay: Anticancer activity against human MOLT-4 cells assessed as cell growth inhibition; assay type: functional, cell-based; conditions: dose 1-100 µM, DDE = dose-dependent effect
[8] = tested on: RPMI-8226; assay: Anticancer activity against human RPMI-8226 cells assessed as cell growth inhibition; assay type: functional, cell-based; conditions: dose 1-100 µM, DDE = dose-dependent effect
[9] = tested on: SR; assay: Anticancer activity against human SR cells assessed as cell growth inhibition; assay type: functional, cell-based; conditions: dose 1-100 µM, DDE = dose-dependent effect
[10] = tested on: A549; assay: Anticancer activity against human A549 cells assessed as cell growth inhibition; assay type: functional, cell-based; conditions: dose 1-100 µM, DDE = dose-dependent effect
[11] = tested on: HOP-62; assay: Anticancer activity against human HOP-62 cells assessed as cell growth inhibition; assay type: functional, cell-based; conditions: dose 1-100 µM, DDE = dose-dependent effect
[12] = tested on: NCI-H460; assay: Anticancer activity against human NCI-H460 cells assessed as cell growth inhibition; assay type: functional, cell-based; conditions: dose 1-100 µM, DDE = dose-dependent effect
[13] = tested on: NCI-H522; assay: Anticancer activity against human NCI-H522 cells assessed as cell growth inhibition; assay type: functional, cell-based; conditions: dose 1-100 µM, DDE = dose-dependent effect
[14] = tested on: HCT-116; assay: Anticancer activity against human HCT-116 cells assessed as cell growth inhibition; assay type: functional, cell-based; conditions: dose 1-100 µM, DDE = dose-dependent effect
[15] = tested on: KM12; assay: Anticancer activity against human KM12 cells assessed as cell growth inhibition; assay type: functional, cell-based; conditions: dose 1-100 µM, DDE = dose-dependent effect
[16] = tested on: SNB-75; assay: Anticancer activity against human SNB-75 cells assessed as cell growth inhibition; assay type: functional, cell-based; conditions: dose 1-100 µM, DDE = dose-dependent effect
[17] = tested on: U-251; assay: Anticancer activity against human U-251 cells assessed as cell growth inhibition; assay type: functional, cell-based; conditions: dose 1-100 µM, DDE = dose-dependent effect
[18] = tested on: SK-MEL-2; assay: Anticancer activity against human SK-MEL-2 cells assessed as cell growth inhibition; assay type: functional, cell-based; conditions: dose 1-100 µM, DDE = dose-dependent effect
[19] = tested on: SK-MEL-5; assay: Anticancer activity against human SK-MEL-5 cells assessed as cell growth inhibition; assay type: functional, cell-based; conditions: dose 1-100 µM, DDE = dose-dependent effect
[20] = tested on: OVCAR-3; assay: Anticancer activity against human OVCAR-3 cells assessed as cell growth inhibition; assay type: functional, cell-based; conditions: dose 1-100 µM, DDE = dose-dependent effect
[21] = tested on: SK-OV-3; assay: Anticancer activity against human SK-OV-3 cells assessed as cell growth inhibition; assay type: functional, cell-based; conditions: dose 1-100 µM, DDE = dose-dependent effect
[22] = tested on: ACHN; assay: Anticancer activity against human ACHN cells assessed as cell growth inhibition; assay type: functional, cell-based; conditions: dose 1-100 µM, DDE = dose-dependent effect
[23] = biological target: 5-hydroxytryptamine receptor 1A (Homo sapiens) (UniProt P08908); assay: Binding affinity to 5-HT1A receptor (unknown origin) at 10000 nM by radioligand displacement assay relative to control
[24] = biological target: 5-hydroxytryptamine receptor 2B (Homo sapiens) (UniProt P41595); assay: Binding affinity to 5-HT2B receptor (unknown origin) at 10000 nM by radioligand displacement assay relative to control
[25] = biological target: 5-hydroxytryptamine receptor 3A (Homo sapiens) (UniProt P46098); assay: Binding affinity to 5-HT3 receptor (unknown origin) at 10000 nM by radioligand displacement assay relative to control
[26] = biological target: 5-hydroxytryptamine receptor 5A (Homo sapiens) (UniProt P47898); assay: Binding affinity to 5-HT5A receptor (unknown origin) at 10000 nM by radioligand displacement assay relative to control
[27] = biological target: 5-hydroxytryptamine receptor 7 (Homo sapiens) (UniProt P34969); assay: Binding affinity to 5-HT7 receptor (unknown origin) at 10000 nM by radioligand displacement assay relative to control
[28] = biological target: Beta-3 adrenergic receptor (Homo sapiens) (UniProt P13945); assay: Binding affinity to beta3 receptor (unknown origin) at 10000 nM by radioligand displacement assay relative to control
[29] = biological target: D(4) dopamine receptor (Homo sapiens) (UniProt P21917); assay: Binding affinity to D4 receptor (unknown origin) at 10000 nM by radioligand displacement assay relative to control
[30] = biological target: Histamine H2 receptor (Homo sapiens) (UniProt P25021); assay: Binding affinity to H2 receptor (unknown origin) at 10000 nM by radioligand displacement assay relative to control
[31] = biological target: Muscarinic acetylcholine receptor M2 (Homo sapiens) (UniProt P08172); assay: Binding affinity to M2 receptor (unknown origin) at 10000 nM by radioligand displacement assay relative to control
[32] = biological target: Muscarinic acetylcholine receptor M5 (Homo sapiens) (UniProt P08912); assay: Binding affinity to M5 receptor (unknown origin) at 10000 nM by radioligand displacement assay relative to control
[33] = biological target: Sodium-dependent noradrenaline transporter (Homo sapiens) (UniProt P23975); assay: Binding affinity to NET receptor (unknown origin) at 10000 nM by radioligand displacement assay relative to control
[34] = mouse, in vivo, ip, 50 mg/kg, 48 h
[35] = mouse, in vivo, ip, 50 mg/kg, 48 h; remark: listed apart in the source
[36] = mouse, in vivo, ip, 50 mg/kg, 48 h; remark: listed apart in the source
[37] = in vitro; conditions: human, PC-3M cells expressing PTB/GFP fusion protein

Chain of Histamine H2 receptor (Homo sapiens) (P25021 whole entry): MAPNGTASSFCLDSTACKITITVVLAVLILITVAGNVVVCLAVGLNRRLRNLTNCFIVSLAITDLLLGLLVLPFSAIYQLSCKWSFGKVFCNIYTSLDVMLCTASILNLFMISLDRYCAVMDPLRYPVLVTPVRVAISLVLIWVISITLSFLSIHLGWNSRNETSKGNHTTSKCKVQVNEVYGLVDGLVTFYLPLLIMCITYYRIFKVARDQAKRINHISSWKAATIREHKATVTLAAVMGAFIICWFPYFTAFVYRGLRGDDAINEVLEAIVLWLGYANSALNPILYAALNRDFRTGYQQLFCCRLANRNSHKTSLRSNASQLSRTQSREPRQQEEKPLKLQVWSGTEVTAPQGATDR
Chain of 5-hydroxytryptamine receptor 7 (Homo sapiens) (P34969 whole entry): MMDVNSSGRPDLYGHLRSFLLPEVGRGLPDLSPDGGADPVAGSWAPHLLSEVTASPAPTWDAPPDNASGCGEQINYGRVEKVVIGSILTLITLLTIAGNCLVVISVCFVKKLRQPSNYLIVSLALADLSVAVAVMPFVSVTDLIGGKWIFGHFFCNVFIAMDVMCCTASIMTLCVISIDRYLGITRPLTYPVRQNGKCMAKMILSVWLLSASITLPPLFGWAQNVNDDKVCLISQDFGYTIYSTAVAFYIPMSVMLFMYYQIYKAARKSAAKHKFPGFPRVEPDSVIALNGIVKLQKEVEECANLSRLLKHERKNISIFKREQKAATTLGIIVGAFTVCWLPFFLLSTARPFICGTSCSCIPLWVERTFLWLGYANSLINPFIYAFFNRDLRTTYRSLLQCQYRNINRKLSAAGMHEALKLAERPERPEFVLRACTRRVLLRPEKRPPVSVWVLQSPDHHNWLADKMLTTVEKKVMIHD
Chain of 5-hydroxytryptamine receptor 5A (Homo sapiens) (P47898 whole entry): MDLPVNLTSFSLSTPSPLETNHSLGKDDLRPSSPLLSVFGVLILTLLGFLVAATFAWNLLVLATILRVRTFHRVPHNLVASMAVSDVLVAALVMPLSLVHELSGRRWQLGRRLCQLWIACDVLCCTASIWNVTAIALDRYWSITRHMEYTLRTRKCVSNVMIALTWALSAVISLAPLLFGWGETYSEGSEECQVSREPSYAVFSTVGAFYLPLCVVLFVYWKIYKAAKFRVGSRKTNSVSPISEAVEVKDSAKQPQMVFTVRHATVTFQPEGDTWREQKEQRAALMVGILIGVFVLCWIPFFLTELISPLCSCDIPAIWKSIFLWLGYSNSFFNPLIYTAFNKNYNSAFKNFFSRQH
Chain of Muscarinic acetylcholine receptor M2 (Homo sapiens) (P08172 whole entry): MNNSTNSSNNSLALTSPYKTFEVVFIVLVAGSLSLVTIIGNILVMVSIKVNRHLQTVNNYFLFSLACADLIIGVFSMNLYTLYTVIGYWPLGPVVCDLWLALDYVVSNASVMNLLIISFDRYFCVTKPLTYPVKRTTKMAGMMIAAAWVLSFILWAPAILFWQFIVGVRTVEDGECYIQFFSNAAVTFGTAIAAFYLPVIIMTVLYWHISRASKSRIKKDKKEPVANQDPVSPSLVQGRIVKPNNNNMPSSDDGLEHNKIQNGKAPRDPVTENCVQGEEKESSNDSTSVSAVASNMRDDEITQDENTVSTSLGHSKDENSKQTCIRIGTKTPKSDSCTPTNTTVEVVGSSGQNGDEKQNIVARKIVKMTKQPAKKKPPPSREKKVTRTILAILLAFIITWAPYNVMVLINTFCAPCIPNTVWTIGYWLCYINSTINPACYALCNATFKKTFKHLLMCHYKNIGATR
Chain of 5-hydroxytryptamine receptor 1A (Homo sapiens) (P08908 whole entry): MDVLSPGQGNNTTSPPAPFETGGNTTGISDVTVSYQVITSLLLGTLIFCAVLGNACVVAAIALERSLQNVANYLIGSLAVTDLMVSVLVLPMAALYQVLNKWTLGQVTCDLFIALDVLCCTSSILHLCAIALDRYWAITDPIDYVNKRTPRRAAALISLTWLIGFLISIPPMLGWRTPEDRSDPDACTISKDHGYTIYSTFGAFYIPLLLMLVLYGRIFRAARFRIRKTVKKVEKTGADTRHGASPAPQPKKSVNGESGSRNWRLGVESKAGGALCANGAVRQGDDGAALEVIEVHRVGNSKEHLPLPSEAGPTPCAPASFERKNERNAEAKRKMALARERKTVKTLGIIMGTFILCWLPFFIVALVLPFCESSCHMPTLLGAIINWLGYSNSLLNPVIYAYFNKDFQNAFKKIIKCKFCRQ
Chain of D(4) dopamine receptor (Homo sapiens) (P21917 whole entry): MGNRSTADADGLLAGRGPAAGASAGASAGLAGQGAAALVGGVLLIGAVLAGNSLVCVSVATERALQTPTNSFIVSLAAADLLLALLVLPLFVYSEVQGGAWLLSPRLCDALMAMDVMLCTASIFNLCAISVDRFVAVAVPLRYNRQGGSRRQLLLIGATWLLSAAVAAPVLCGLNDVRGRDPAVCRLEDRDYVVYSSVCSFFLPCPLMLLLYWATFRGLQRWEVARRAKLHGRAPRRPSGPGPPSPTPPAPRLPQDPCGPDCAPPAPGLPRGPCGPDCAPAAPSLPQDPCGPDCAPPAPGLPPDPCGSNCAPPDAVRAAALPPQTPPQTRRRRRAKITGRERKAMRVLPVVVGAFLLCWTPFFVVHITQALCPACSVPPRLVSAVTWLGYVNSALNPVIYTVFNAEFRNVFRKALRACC
Chain of Beta-3 adrenergic receptor (Homo sapiens) (P13945 whole entry, looked up): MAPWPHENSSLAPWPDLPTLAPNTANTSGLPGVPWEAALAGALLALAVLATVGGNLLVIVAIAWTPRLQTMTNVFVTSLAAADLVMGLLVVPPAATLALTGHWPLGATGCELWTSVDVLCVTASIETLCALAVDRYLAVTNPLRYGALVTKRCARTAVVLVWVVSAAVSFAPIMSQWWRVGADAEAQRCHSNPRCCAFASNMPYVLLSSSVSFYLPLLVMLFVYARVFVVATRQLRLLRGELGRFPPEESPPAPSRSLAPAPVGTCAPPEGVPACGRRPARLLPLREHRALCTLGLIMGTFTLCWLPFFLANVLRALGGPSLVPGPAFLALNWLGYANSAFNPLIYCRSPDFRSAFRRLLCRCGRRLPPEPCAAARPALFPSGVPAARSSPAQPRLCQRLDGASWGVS
Chain of 5-hydroxytryptamine receptor 3A (Homo sapiens) (P46098 whole entry): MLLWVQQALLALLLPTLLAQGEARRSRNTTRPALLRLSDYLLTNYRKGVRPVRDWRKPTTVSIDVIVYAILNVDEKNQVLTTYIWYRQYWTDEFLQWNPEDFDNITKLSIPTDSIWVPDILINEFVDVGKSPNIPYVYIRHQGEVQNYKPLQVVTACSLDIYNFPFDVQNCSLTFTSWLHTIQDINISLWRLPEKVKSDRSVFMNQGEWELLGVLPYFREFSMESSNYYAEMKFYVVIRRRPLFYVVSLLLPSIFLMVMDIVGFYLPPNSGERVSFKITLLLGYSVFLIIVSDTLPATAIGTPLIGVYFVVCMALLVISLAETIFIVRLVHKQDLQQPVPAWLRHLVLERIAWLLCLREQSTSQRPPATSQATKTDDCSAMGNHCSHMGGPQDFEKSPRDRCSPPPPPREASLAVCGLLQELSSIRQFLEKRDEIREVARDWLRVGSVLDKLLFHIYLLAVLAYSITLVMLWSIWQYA
Chain of Muscarinic acetylcholine receptor M5 (Homo sapiens) (P08912 whole entry): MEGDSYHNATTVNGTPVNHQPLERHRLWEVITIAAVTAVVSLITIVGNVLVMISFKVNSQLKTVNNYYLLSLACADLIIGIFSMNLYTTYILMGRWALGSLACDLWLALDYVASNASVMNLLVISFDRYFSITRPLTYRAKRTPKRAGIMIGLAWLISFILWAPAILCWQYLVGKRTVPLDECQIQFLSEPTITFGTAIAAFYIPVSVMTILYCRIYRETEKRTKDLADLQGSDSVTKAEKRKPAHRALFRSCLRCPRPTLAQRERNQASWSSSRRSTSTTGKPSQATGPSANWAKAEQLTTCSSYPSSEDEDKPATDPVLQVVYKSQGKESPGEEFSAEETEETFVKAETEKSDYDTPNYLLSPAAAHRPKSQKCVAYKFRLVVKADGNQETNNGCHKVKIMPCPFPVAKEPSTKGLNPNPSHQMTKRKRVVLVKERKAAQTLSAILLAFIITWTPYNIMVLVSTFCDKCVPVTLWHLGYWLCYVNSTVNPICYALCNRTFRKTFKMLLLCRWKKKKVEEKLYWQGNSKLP
Chain of 5-hydroxytryptamine receptor 2B (Homo sapiens) (P41595 whole entry): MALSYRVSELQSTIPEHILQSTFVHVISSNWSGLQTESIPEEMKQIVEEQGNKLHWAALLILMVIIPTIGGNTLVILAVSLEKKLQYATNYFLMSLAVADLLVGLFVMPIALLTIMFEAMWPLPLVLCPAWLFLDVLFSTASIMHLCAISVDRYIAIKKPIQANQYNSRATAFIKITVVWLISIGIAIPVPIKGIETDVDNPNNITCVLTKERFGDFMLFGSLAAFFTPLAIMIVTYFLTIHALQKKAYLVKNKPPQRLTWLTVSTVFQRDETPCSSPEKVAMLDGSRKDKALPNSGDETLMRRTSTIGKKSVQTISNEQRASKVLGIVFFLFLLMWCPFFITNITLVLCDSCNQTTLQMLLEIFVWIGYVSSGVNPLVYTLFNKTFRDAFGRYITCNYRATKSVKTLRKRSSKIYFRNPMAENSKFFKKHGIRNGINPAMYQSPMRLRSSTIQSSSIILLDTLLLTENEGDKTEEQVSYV

For `N=c1c2c(-c3ccccc3)c(-c3ccccc3)n(Cc3ccccc3)c2ncn1[C@H]1CC[C@H](O)CC1` [ML-246], the IC50 [1] was 7.65 µM, the Activity [2] was “Dde” and the Activity [3] was “Active”. The IC50 [4] was 0.61 µM, the Tmax [5] was 15 min and the AUC [6] was 6.08 µM·h. The Activity [7] was “Dde”, the Activity [8] was “Dde” and the Activity [9] was “Dde”. The Activity [10] was “Dde”, the Activity [11] was “Dde” and the Activity [12] was “Dde”. For the same molecule, the Activity [13] was “Dde”, the Activity [14] was “Dde” and the Activity [15] was “Dde”. The Activity [16] was “Dde”, the Activity [17] was “Dde” and the Activity [18] was “Dde”. The Activity [19] was “Dde”, the Activity [20] was “Dde” and the Activity [21] was “Dde”. The Activity [22] was “Dde”, the Activity [23] was less than 50% and the Activity [24] was less than 50%. It also gave an Activity [25] of less than 50%, an Activity [26] of less than 50% and an Activity [27] of less than 50%. It also gave an Activity [28] of less than 50%, an Activity [29] of less than 50% and an Activity [30] of less than 50%. For the same molecule, the Activity [31] was less than 50%, the Activity [32] was less than 50% and the Activity [33] was less than 50%. For the same molecule, the Tmax [34] was 30 min, the “beta t1/2” value [35] was 16.4 min and the AUC [36] was 231.77 µM·h. It also gave a selectivity ratio [37] of 38.3.
